Experimental data taken from ChEMBL document CHEMBL1240520, “Synthesis of heterocycle-based analogs of resveratrol and their antitumor and vasorelaxing properties” (Bioorg Med Chem, 2010).
The source made the active and inactive calls. The rule behind the calls is not given here.

How the values were obtained:
[1] = test system: Aorta; assay: Vasorelaxant activity in Wistar rat aortic rings assessed as reduction in KCL-induced contractile tone in presence of tetraethylammonium chloride; type: functional, tissue-based
[2] = test system: Aorta; assay: Vasorelaxant activity in Wistar rat aortic rings assessed as reduction in KCL-induced contractile tone at 30 uM; type: functional
How it was run: (§1)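 Endothelium-denuded thoracic aortic rings from male normotensive Wistar rats (250–350 g), equilibrated 60 min, precontracted with KCl 30 mM. Compounds added cumulatively at threefold increasing concentrations up to 30 µM. Efficacy is the maximal relaxation, or the response at 30 µM, as % of KCl tone. pIC50 is −log molar concentration halving tone, not calculated below 50% efficacy; mean ± SE, 5–10 experiments.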

[3] = test system: Aorta; assay: Vasorelaxant activity in Wistar rat aortic rings assessed as reduction in KCL-induced contractile tone; type: functional, tissue-based; how it was run: as §1
[4] = test system: MDA-MB-231; assay: Antitumor activity against human MDA-MB-231 cells after 6 days by SRB assay; type: functional, cell-based; conditions: MDA-MB-231, 144 h
How it was run: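 MDA-MB-231 cells in DMEM with 5% FBS, 37 °C, 5% CO2, seeded 1.3 × 10³ cells/well and adhered 24 h; treated 0.25 to 64 µM (five wells per treatment, vehicle EtOH or DMSO) for 6 days. TCA-fixed, SRB-stained, OD 540 nm. Proliferation index = OD at day 6 / OD at time zero; IC50 from means of three independent experiments.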

Row | IC50 [3] | IC50 [4] | SMILES | Activity [1] | Emax at 30 µM [2]
1 | 6.92 µM |  | Oc1ccc(/C=C/c2cc(O)cc(O)c2)cc1 [RESVERATROL] | inactive | 83%
2 | 15.5 µM | 46.1 µM | Oc1cc(O)cc(-c2cc3cc(O)ccc3o2)c1 | inactive | 77.2%
3 |  | 17.4 µM | Oc1cc(O)cc(-c2cnc3cc(O)ccc3c2)c1 |  | 17.2%
4 | 15.5 µM | 18.1 µM | Oc1cc(O)cc(-c2nc3cccc(O)c3s2)c1 | inactive | 76.8%
5 | 15.8 µM | 47.4 µM | Oc1cc(O)cc(-c2cc3ccc(O)cc3nc2Cl)c1 | inactive | 84.6%
6 | 12.6 µM | > 100 µM | Oc1ccc(-c2nc3c(O)cc(O)cc3s2)cc1 | inactive | 80.6%
7 | 12.9 µM |  | Oc1cc(O)cc(-c2ccc3cc(O)ccc3c2)c1 | inactive | 78.5%
8 | 12 µM | 19.4 µM | Oc1cc(O)cc(-c2nc3ccc(O)cc3s2)c1 | Active | 88.2%
9 |  |  | O/N=C/c1ccc(-c2cc(O)cc(O)c2)cc1O [SALICYLALDOXIME] | Active | 
10 |  | 67.6 µM | Oc1ccc(-c2nc3cc(O)cc(O)c3s2)cc1 | inactive | 39.6%
